Data published in ChEMBL document CHEMBL1138363, “N,N'-dihydroxyamidines: a new prodrug principle to improve the oral bioavailability of amidines” (J Med Chem, 2007).

Columns and labels:
Settings in all cases: in vivo
[1] = tested on: Sus scrofa; assay: AUC in po dosed pig; type: ADME, organism-based, Plasma
Summary of the method: (§1)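 Prodrug given orally to three pigs at 10 mg/kg body weight. Heparinized blood samples were centrifuged at 1500g for 10 min at 4 °C, stored at -80 °C and worked up by solid-phase extraction. Some samples were pretreated with β-glucuronidase/sulfatase. Benzamidine and benzamidoxime were measured in plasma by HPLC. Pharmacokinetic parameters were estimated for each pig from the plasma concentration-time curves.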

[2] = tested on: Sus scrofa; assay: Clearance in po dosed pig; type: ADME, organism-based; summary of the method: as §1
[3] = Half life in po dosed pig; type: ADME, organism-based, Sus scrofa; summary of the method: as §1
[4] = Oral bioavailability in pig; type: ADME, organism-based, Sus scrofa; summary of the method: as §1
[5] = tested on: Sus scrofa; assay: Plasma concentration in pig at 10 mg/kg, po; type: ADME, organism-based; design: dose 10 mg/kg, route oral; summary of the method: as §1
[6] = Tmax in po dosed pig; type: ADME, organism-based, Sus scrofa; summary of the method: as §1
[7] = Cmax in po dosed pig; type: ADME, organism-based, Sus scrofa; design: route oral; summary of the method: as §1
[8] = tested on: Sus scrofa; assay: Volume of distribution in po dosed pig; type: ADME, organism-based; summary of the method: as §1
[9] = Mean resident time in po dosed pig; type: ADME, organism-based, Sus scrofa; summary of the method: as §1

Row | SMILES | AUC [1] [µM·h] | CL [2] [mL/min/kg] | half-life [3] [h] | bioavailability [4] [%] | concentration [5] [µM] | Tmax [6] [h] | Cmax [7] [µM] | Vd [8] [L/kg] | MRT [9] [h]
1 | N=C(N)c1ccccc1 [BENZAMIDINE] | 98.7 | 30 | 3.7 | 91 | 13.7 | 2 | 13.7 | 7.91 | 6.16
2 | NC(=NO)c1ccccc1 [BENZAMIDOXIME] | – | – | – | – | 0.4 | – | – | – | –
